From ChEMBL document CHEMBL5058577, “EUbOPEN Chemogenomics Library 2 (Multiplex)” (2022)

Tested on: U2OS
Test: Multiplex assay against U2OS
Assay type: toxicity, cell-based
Details: human
Procedure, shortened: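 Per cents of healthy-nucleus cells form the tubulin, mitochondrial-mass and membrane-permeability phenotype values. Live cells were stained at seeding with Hoechst33342, BioTracker Green Microtubule Cytoskeleton Dye, MitoTracker Red and Annexin V Alexa Fluor 680. After compound addition they were imaged on a CQ1 microscope at 37°C and 5% CO2, and CellPathfinder machine-learning gating split them into Hoechst high-intensity objects or normal cells, normal cells into healthy, pyknosed or fragmented nuclei, and pyknosed cells into mitotic or apoptotic.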

[1] = 12 h, 1 µM, compound concentration 1 uM, replicate 1
[2] = 12 h, 1 µM, compound concentration 1 uM, replicate 2
[3] = 12 h, 10 µM, compound concentration 10 uM, replicate 1
[4] = 12 h, 10 µM, compound concentration 10 uM, replicate 2
[5] = 24 h, 1 µM, compound concentration 1 uM, replicate 1
[6] = 24 h, 1 µM, compound concentration 1 uM, replicate 2
[7] = 24 h, 10 µM, compound concentration 10 uM, replicate 1
[8] = 24 h, 10 µM, compound concentration 10 uM, replicate 2
[9] = 48 h, 1 µM, compound concentration 1 uM, replicate 1
[10] = 48 h, 1 µM, compound concentration 1 uM, replicate 2
[11] = 48 h, 10 µM, compound concentration 10 uM, replicate 1
[12] = 48 h, 10 µM, compound concentration 10 uM, replicate 2

Br.CS(=O)(=O)Nc1c(O)ccc2c1CCCC2C1=NCCN1 (centres undefined)
Population Apoptotic (%) [1]: 63%
Population Fragmented Nuclei (%) [1]: 20%
Population Healthy Nuclei (%) [1]: 75%
Population Hoechst High Intensity Objects (%) [1]: 2%
Population Membrane Permeable-Phenotype (%) [1]: 3%
Population Mitochondria Different-Phenotype (%) [1]: 2%
Population Mitotic Cells (%) [1]: 36%
Population Normal (%) [1]: 97%
Population Pyknosed Nuclei (%) [1]: 3%
Population Tubulin-Different-Phenotype (%) [1]: 2%
Total Cell Count [1]: 288
Population Apoptotic (%) [2]: 80%
Population Fragmented Nuclei (%) [2]: 13%
Population Healthy Nuclei (%) [2]: 82%
Population Hoechst High Intensity Objects (%) [2]: 0%
Population Membrane Permeable-Phenotype (%) [2]: 5%
Population Mitochondria Different-Phenotype (%) [2]: 1%
Population Mitotic Cells (%) [2]: 20%
Population Normal (%) [2]: 100%
Population Tubulin-Different-Phenotype (%) [2]: 1%
Total Cell Count [2]: 151
Population Apoptotic (%) [3]: 69%
Population Fragmented Nuclei (%) [3]: 36%
Population Healthy Nuclei (%) [3]: 57%
Population Hoechst High Intensity Objects (%) [3]: 1%
Population Membrane Permeable-Phenotype (%) [3]: 8%
Population Mitochondria Different-Phenotype (%) [3]: 0%
Population Mitotic Cells (%) [3]: 30%
Population Normal (%) [3]: 98%
Population Pyknosed Nuclei (%) [3]: 6%
Population Tubulin-Different-Phenotype (%) [3]: 1%
Total Cell Count [3]: 215
Population Apoptotic (%) [4]: 100%
Population Fragmented Nuclei (%) [4]: 22%
Population Healthy Nuclei (%) [4]: 75%
Population Hoechst High Intensity Objects (%) [4]: 0%
Population Membrane Permeable-Phenotype (%) [4]: 6%
Population Mitochondria Different-Phenotype (%) [4]: 6%
Population Mitotic Cells (%) [4]: 0%
Population Normal (%) [4]: 100%
Population Pyknosed Nuclei (%) [4]: 2%
Total Cell Count [4]: 84
Population Apoptotic (%) [5]: 76%
Population Fragmented Nuclei (%) [5]: 18%
Population Healthy Nuclei (%) [5]: 73%
Population Hoechst High Intensity Objects (%) [5]: 2%
Population Membrane Permeable-Phenotype (%) [5]: 3%
Population Mitochondria Different-Phenotype (%) [5]: 2%
Population Mitotic Cells (%) [5]: 23%
Population Normal (%) [5]: 97%
Population Pyknosed Nuclei (%) [5]: 7%
Population Tubulin-Different-Phenotype (%) [5]: 2%
Total Cell Count [5]: 341
Population Apoptotic (%) [6]: 92%
Population Fragmented Nuclei (%) [6]: 14%
Population Healthy Nuclei (%) [6]: 78%
Population Hoechst High Intensity Objects (%) [6]: 1%
Population Membrane Permeable-Phenotype (%) [6]: 7%
Population Mitotic Cells (%) [6]: 7%
Population Normal (%) [6]: 98%
Population Tubulin-Different-Phenotype (%) [6]: 4%
Total Cell Count [6]: 185
Population Apoptotic (%) [7]: 86%
Population Fragmented Nuclei (%) [7]: 31%
Population Healthy Nuclei (%) [7]: 62%
Population Hoechst High Intensity Objects (%) [7]: 2%
Population Membrane Permeable-Phenotype (%) [7]: 5%
Population Mitochondria Different-Phenotype (%) [7]: 1%
Population Mitotic Cells (%) [7]: 13%
Population Normal (%) [7]: 97%
Population Pyknosed Nuclei (%) [7]: 6%
Population Tubulin-Different-Phenotype (%) [7]: 2%
Total Cell Count [7]: 240
Population Apoptotic (%) [8]: 100%
Population Fragmented Nuclei (%) [8]: 16%
Population Healthy Nuclei (%) [8]: 80%
Population Hoechst High Intensity Objects (%) [8]: 0%
Population Membrane Permeable-Phenotype (%) [8]: 3%
Population Mitochondria Different-Phenotype (%) [8]: 4%
Population Mitotic Cells (%) [8]: 0%
Population Normal (%) [8]: 100%
Population Pyknosed Nuclei (%) [8]: 2%
Population Tubulin-Different-Phenotype (%) [8]: 3%
Total Cell Count [8]: 103
Population Apoptotic (%) [9]: 74%
Population Fragmented Nuclei (%) [9]: 14%
Population Healthy Nuclei (%) [9]: 78%
Population Hoechst High Intensity Objects (%) [9]: 1%
Population Membrane Permeable-Phenotype (%) [9]: 2%
Population Mitochondria Different-Phenotype (%) [9]: 2%
Population Mitotic Cells (%) [9]: 25%
Population Normal (%) [9]: 98%
Population Pyknosed Nuclei (%) [9]: 6%
Population Tubulin-Different-Phenotype (%) [9]: 2%
Total Cell Count [9]: 484
Population Apoptotic (%) [10]: 81%
Population Fragmented Nuclei (%) [10]: 13%
Population Healthy Nuclei (%) [10]: 76%
Population Membrane Permeable-Phenotype (%) [10]: 5%
Population Mitotic Cells (%) [10]: 18%
Population Pyknosed Nuclei (%) [10]: 10%
Population Tubulin-Different-Phenotype (%) [10]: 1%
Total Cell Count [10]: 253
Population Apoptotic (%) [11]: 90%
Population Fragmented Nuclei (%) [11]: 23%
Population Healthy Nuclei (%) [11]: 70%
Population Hoechst High Intensity Objects (%) [11]: 1%
Population Membrane Permeable-Phenotype (%) [11]: 5%
Population Mitochondria Different-Phenotype (%) [11]: 1%
Population Mitotic Cells (%) [11]: 10%
Population Normal (%) [11]: 98%
Population Pyknosed Nuclei (%) [11]: 6%
Population Tubulin-Different-Phenotype (%) [11]: 2%
Total Cell Count [11]: 333
Population Apoptotic (%) [12]: 100%
Population Fragmented Nuclei (%) [12]: 17%
Population Healthy Nuclei (%) [12]: 74%
Population Hoechst High Intensity Objects (%) [12]: 0%
Population Membrane Permeable-Phenotype (%) [12]: 3%
Population Mitochondria Different-Phenotype (%) [12]: 6%
Population Mitotic Cells (%) [12]: 0%
Population Normal (%) [12]: 100%
Population Pyknosed Nuclei (%) [12]: 7%
Total Cell Count [12]: 152
